Assays:
MCF7 = assay: Growth inhibition of human MCF7 cells after 48 hrs by SRB assay; assay type: functional; settings: MCF7, 48 h
NCI-H460 = assay: Growth inhibition of human NCI-H460 cells after 48 hrs by SRB assay; assay type: functional; settings: NCI-H460, 48 h
SF-539 = assay: Growth inhibition of human SF539 cells after 48 hrs by SRB assay; assay type: functional; settings: SF-539, 48 h
MKN-45 = assay: Growth inhibition of human MKN45 cells after 48 hrs by SRB assay; assay type: functional; settings: MKN-45, 48 h
LOX IMVI = assay: Growth inhibition of human LOXIMVI cells after 48 hrs by SRB assay; assay type: functional
OVCAR-4 = assay: Growth inhibition of human OVCAR4 cells after 48 hrs by SRB assay; assay type: functional; settings: OVCAR-4, 48 h
HCC 2998 = assay: Growth inhibition of human HCC2998 cells after 48 hrs by SRB assay; assay type: functional; settings: HCC 2998, 48 h
[1] = Reversal of multidrug resistance in human 2780AD cells assessed as [3H]vincristine accumulation at 1 ug/mL after 2 hrs relative to control; assay type: functional, A2780 ADR
How it was run: (§1)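 Multidrug-resistant human ovarian cancer 2780AD cells were exposed to taxoids at 0.1, 1 or 10 µg/mL. Radiolabelled vincristine accumulated in the cells was measured as dpm/well, using means of triplicate determinations. Results are expressed as % of vincristine accumulated relative to the control experiment. They were also scored on a seven-level index according to the range of relative accumulation.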

[2] = Reversal of multidrug resistance in human 2780AD cells assessed as [3H]vincristine accumulation at 0.1 ug/mL after 2 hrs relative to control; assay type: functional, A2780 ADR; how it was run: as §1
SNB-78 = assay: Growth inhibition of human SNB78 cells after 48 hrs by SRB assay; assay type: functional; settings: SNB-78, 48 h
HCT-116 = assay: Growth inhibition of human HCT116 cells after 48 hrs by SRB assay; assay type: functional; settings: HCT-116, 48 h
U-251 = assay: Growth inhibition of human U251 cells after 48 hrs by SRB assay; assay type: functional; settings: U-251, 48 h
KM12 = assay: Growth inhibition of human KM12 cells after 48 hrs by SRB assay; assay type: functional; settings: KM12, 48 h
[3] = Growth inhibition of human RXF631L cells after 48 hrs by SRB assay; assay type: functional; settings: RXF 631, 48 h
OVCAR-5 = assay: Growth inhibition of human OVCAR5 cells after 48 hrs by SRB assay; assay type: functional; settings: OVCAR-5, 48 h
MDA-MB-231 = assay: Growth inhibition of human MDA-MB-231 cells after 48 hrs by SRB assay; assay type: functional; settings: MDA-MB-231, 48 h
OVCAR-3 = assay: Growth inhibition of human OVCAR-3 cells after 48 hrs by SRB assay; assay type: functional; settings: OVCAR-3, 48 h
[4] = Growth inhibition of human HBC4 cells after 48 hrs by SRB assay; assay type: functional; settings: HBC4, 48 h
[5] = Growth inhibition of human MKN1 cells after 48 hrs by SRB assay; assay type: functional; settings: MKN-1, 48 h
[6] = Reversal of multidrug resistance in human 2780AD cells assessed as [3H]vincristine accumulation at 1 ug/mL after 2 hrs relative to verapamil; assay type: functional, A2780 ADR
[7] = Reversal of multidrug resistance in human 2780AD cells assessed as [3H]vincristine accumulation at 0.1 ug/mL after 2 hrs relative to verapamil; assay type: functional, A2780 ADR
SK-OV-3 = assay: Growth inhibition of human SKOV3 cells after 48 hrs by SRB assay; assay type: functional; settings: SK-OV-3, 48 h
[8] = read-out: LC50 (the source's name)
[9] = read-out: pLC50 (the source's name) (converted)

Compound C=C1[C@@H](OC(C)=O)CC[C@]2(C)[C@@H]1C[C@@H]1C[C@H](OC(C)=O)C(C)=C([C@@H](O)[C@@H]2OC(=O)/C=C/c2ccccc2)C1(C)C has a GI50 (MCF7; read-out: GI50) of 9.3 µM, a CC50 (MCF7; [8]) of over 100 µM and a TGI (MCF7; read-out: TGI) of 100 µM. For the same compound, the GI50 (MCF7; read-out: pGI50 (converted)) was 9.33 µM, the CC50 (MCF7; read-out: pLC50 (converted)) was over 100 µM and the TGI (MCF7; read-out: pTGI (converted)) was 100 µM. For the same compound, the GI50 (NCI-H460; read-out: GI50) was 44 µM, the TGI (NCI-H460; read-out: TGI) was 100 µM and the GI50 (NCI-H460; read-out: pGI50 (converted)) was 41.7 µM. For the same compound, the TGI (NCI-H460; read-out: pTGI (converted)) was 100 µM, the GI50 (SF-539; read-out: GI50) was over 100 µM and the CC50 (SF-539; [8]) was 100 µM. For the same compound, the TGI (SF-539; read-out: TGI) was 100 µM, the GI50 (SF-539; read-out: pGI50 (converted)) was over 100 µM and the CC50 (SF-539; [9]) was 100 µM. It also gave a TGI (SF-539; read-out: pTGI (converted)) of 100 µM, a CC50 (MKN-45; [8]) of 100 µM and a TGI (MKN-45; read-out: TGI) of 100 µM. For the same compound, the GI50 (MKN-45; read-out: pGI50 (converted)) was over 100 µM, the CC50 (MKN-45; [9]) was 100 µM and the TGI (MKN-45; read-out: pTGI (converted)) was 100 µM. It also gave a GI50 (LOX IMVI; read-out: GI50) of 38 µM, a CC50 (LOX IMVI; [8]) of 100 µM and a TGI (LOX IMVI; read-out: TGI) of 100 µM. It also gave a GI50 (LOX IMVI; read-out: pGI50 (converted)) of 38 µM, a CC50 (LOX IMVI; [9]) of 100 µM and a TGI (LOX IMVI; read-out: pTGI (converted)) of 100 µM. For the same compound, the GI50 (OVCAR-4; read-out: GI50) was 22 µM, the CC50 (OVCAR-4; [8]) was 100 µM and the TGI (OVCAR-4; read-out: TGI) was 100 µM. For the same compound, the GI50 (OVCAR-4; read-out: pGI50 (converted)) was 22.4 µM, the CC50 (OVCAR-4; [9]) was 100 µM and the TGI (OVCAR-4; read-out: pTGI (converted)) was 100 µM. It also gave a GI50 (HCC 2998; read-out: GI50) of 26 µM, a CC50 (HCC 2998; [8]) of 100 µM and a TGI (HCC 2998; read-out: TGI) of 100 µM. It also gave a GI50 (HCC 2998; read-out: pGI50 (converted)) of 26.3 µM, a CC50 (HCC 2998; [9]) of 100 µM and a TGI (HCC 2998; read-out: pTGI (converted)) of 100 µM. It also gave an Activity [1] of 399%, an Activity [2] of 162% and a GI50 (SNB-78; read-out: GI50) of 3.2 µM. The TGI (SNB-78; read-out: TGI) was 100 µM, the GI50 (SNB-78; read-out: pGI50 (converted)) was 3.16 µM and the TGI (SNB-78; read-out: pTGI (converted)) was 100 µM. It also gave a GI50 (HCT-116; read-out: GI50) of 5.6 µM, a CC50 (HCT-116; [8]) of 100 µM and a TGI (HCT-116; read-out: TGI) of 100 µM. For the same compound, the GI50 (HCT-116; read-out: pGI50 (converted)) was 5.62 µM, the CC50 (HCT-116; [9]) was 100 µM and the TGI (HCT-116; read-out: pTGI (converted)) was 100 µM. The GI50 (U-251; read-out: GI50) was 71 µM, the CC50 (U-251; [8]) was 100 µM and the TGI (U-251; read-out: TGI) was 100 µM. It also gave a GI50 (U-251; read-out: pGI50 (converted)) of 70.8 µM, a CC50 (U-251; [9]) of 100 µM and a TGI (U-251; read-out: pTGI (converted)) of 100 µM. The GI50 (KM12; read-out: GI50) was 6.4 µM, the CC50 (KM12; [8]) was over 100 µM and the TGI (KM12; read-out: TGI) was 100 µM. The GI50 (KM12; read-out: pGI50 (converted)) was 6.46 µM, the CC50 (KM12; read-out: pLC50 (converted)) was over 100 µM and the TGI (KM12; read-out: pTGI (converted)) was 100 µM. It also gave a GI50 ([3]; read-out: GI50) of over 100 µM, a CC50 [3, 8] of 100 µM and a TGI ([3]; read-out: TGI) of 100 µM. The GI50 ([3]; read-out: pGI50 (converted)) was over 100 µM, the CC50 [3, 9] was 100 µM and the TGI ([3]; read-out: pTGI (converted)) was 100 µM. The GI50 (OVCAR-5; read-out: GI50) was 32 µM, the TGI (OVCAR-5; read-out: TGI) was 100 µM and the GI50 (OVCAR-5; read-out: pGI50 (converted)) was 32.4 µM. It also gave a TGI (OVCAR-5; read-out: pTGI (converted)) of 100 µM, a GI50 (MDA-MB-231; read-out: GI50) of 16 µM and a TGI (MDA-MB-231; read-out: TGI) of 100 µM. For the same compound, the GI50 (MDA-MB-231; read-out: pGI50 (converted)) was 16.2 µM, the TGI (MDA-MB-231; read-out: pTGI (converted)) was 100 µM and the GI50 (OVCAR-3; read-out: GI50) was 5 µM. The CC50 (OVCAR-3; [8]) was over 100 µM, the TGI (OVCAR-3; read-out: TGI) was 100 µM and the GI50 (OVCAR-3; read-out: pGI50 (converted)) was 5.01 µM. For the same compound, the CC50 (OVCAR-3; read-out: pLC50 (converted)) was over 100 µM, the TGI (OVCAR-3; read-out: pTGI (converted)) was 100 µM and the CC50 [4, 8] was 100 µM. It also gave a TGI ([4]; read-out: TGI) of 100 µM, a GI50 ([4]; read-out: pGI50 (converted)) of over 100 µM and a CC50 [4, 9] of 100 µM. The TGI ([4]; read-out: pTGI (converted)) was 100 µM, the GI50 ([5]; read-out: GI50) was 93 µM and the TGI ([5]; read-out: TGI) was 100 µM. It also gave a GI50 ([5]; read-out: pGI50 (converted)) of 93.3 µM, a TGI ([5]; read-out: pTGI (converted)) of 100 µM and an Activity [6] of 191%. For the same compound, the Activity [7] was 139%, the GI50 (SK-OV-3; read-out: GI50) was over 100 µM and the CC50 (SK-OV-3; [8]) was 100 µM. It also gave a TGI (SK-OV-3; read-out: TGI) of 100 µM, a GI50 (SK-OV-3; read-out: pGI50 (converted)) of over 100 µM and a CC50 (SK-OV-3; [9]) of 100 µM. For the same compound, the TGI (SK-OV-3; read-out: pTGI (converted)) was 100 µM.

Reference: ChEMBL document CHEMBL1146459, “Production of biologically active taxoids by a callus culture of Taxus cuspidata” (2004)
